Article PMC6424611 (Journal of molecular biology, 2019)
Where a chain is given by its changes, count along the chain named. In names and notes the source's numbering stands.

How the values were obtained:
SYNJ2BP = assay: NanoBiT protein-protein interaction assay; type: cell-based, human; details: full-length proteins, serum-starved HEK293T, n=6, vs WT RSK1
Outline: (§1)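 Full-length RSK1 (N-terminal SmBiT) is paired with an N-terminal LgBiT fusion of the partner: ARHGEF12 isoform 2, GOPC isoform 2, PARD3B 1–913, or SYNJ2BP. Sensors are transiently co-expressed in HEK293T cells, which are serum-starved for 20 h from 4 h post-transfection and assayed with Nano-Glo at 24 h. Steady-state signal is referenced to the wild-type pair. For the EGF response (20 ng/ml, 60 min), signal is normalized to initial luminescence and to unstimulated furimazine decay. At least 6 replicates.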

ARHGEF12 = assay: NanoBiT protein-protein interaction assay; type: cell-based, human; details: full-length proteins, serum-starved HEK293T, n=6, vs WT RSK1
Outline: as §1

RhoA = assay: G-LISA RhoA activation assay; type: cell-based; details: RSK1/2 knockout HEK293T, n=4; for serum-stimulated RhoA activity: serum-starved, 20% serum 5 min
GOPC = assay: NanoBiT protein-protein interaction assay; type: cell-based, human; details: full-length proteins, serum-starved HEK293T, n=6, vs WT RSK1
Outline: as §1

MAGI1 = assay: NanoBiT protein-protein interaction assay; type: cell-based, human; details: full-length proteins, serum-starved HEK293T, n=6, vs WT RSK1
Outline: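 Full-length RSK1 (N-terminal SmBiT) is co-expressed with full-length MAGI1–LgBiT in HEK293T cells by FuGene HD transfection, then serum-starved for 20 h in CO2-independent medium. Cells are read with Nano-Glo 24 h post-transfection. Steady-state luminescence of mutant sensors is referenced to the wild-type pair. For the 20 ng/ml EGF response, signal is followed for 60 min and normalized to initial luminescence and to furimazine decay in unstimulated cells. At least 6 biological replicates.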

PARD3B = assay: NanoBiT protein-protein interaction assay; type: cell-based, human; details: PARD3B 1–913, serum-starved HEK293T, n=6, vs WT RSK1
Outline: as §1

B1: WT: full-length wild type RSK1 (1–735) (protein)
chain: MPLAQLKEPWPLMELVPLDPENGQTSGEEAGLQPSKDEGVLKEISITHHVKAGSEKADPSHFELLKVLGQGSFGKVFLVRKVTRPDSGHLYAMKVLKKATLKVRDRVRTKMERDILADVNHPFVVKLHYAFQTEGKLYLILDFLRGGDLFTRLSKEVMFTEEDVKFYLAELALGLDHLHSLGIIYRDLKPENILLDEEGHIKLTDFGLSKEAIDHEKKAYSFCGTVEYMAPEVVNRQGHSHSADWWSYGVLMFEMLTGSLPFQGKDRKETMTLILKAKLGMPQFLSTEAQSLLRALFKRNPANRLGSGPDGAEEIKRHVFYSTIDWNKLYRREIKPPFKPAVAQPDDTFYFDTEFTSRTPKDSPGIPPSAGAHQLFRGFSFVATGLMEDDGKPRAPQAPLHSVVQQLHGKNLVFSDGYVVKETIGVGSYSECKRCVHKATNMEYAVKVIDKSKRDPSEEIEILLRYGQHPNIITLKDVYDDGKHVYLVTELMRGGELLDKILRQKFFSEREASFVLHTIGKTVEYLHSQGVVHRDLKPSNILYVDESGNPECLRICDFGFAKQLRAENGLLMTPCYTANFVAPEVLKRQGYDEGCDIWSLGILLYTMLAGYTPFANGPSDTPEEILTRIGSGKFTLSGGNWNTVSETAKDLVSKMLHVDPHQRLTAKQVLQHPWVTQKDKLPQSQLSHQDLQLVKGAMAATYSALNSSKPTPQLKPIESSILAQRRVRKLPSTTL
modifications: left off: SmBiT, N-terminal, kept
steady-state luminescence of interaction sensor (SYNJ2BP): high luminescence signals | steady-state luminescence of interaction sensor (ARHGEF12): high luminescence signals | serum-stimulated RhoA activity (RhoA): increased RhoA activity | basal RhoA activity (RhoA; transfected): increased level of basal RhoA activity | steady-state luminescence of interaction sensor (GOPC): high luminescence signals | steady-state luminescence of interaction sensor (MAGI1): high luminescence signals | steady-state luminescence of interaction sensor (PARD3B): high luminescence signals

B2: L714E: RSK1 mutant; eliminates the interaction between ERK and RSK (protein)
chain: B1 chain with L714E
modifications: left off: SmBiT, N-terminal, kept
steady-state luminescence of interaction sensor (SYNJ2BP): decreased the luminescence outputs | steady-state luminescence of interaction sensor (PARD3B): decreased the luminescence outputs

B3: ΔC1: RSK1 with the last C-terminal residue truncated (1–734), no functional PBM (protein)
chain: MPLAQLKEPWPLMELVPLDPENGQTSGEEAGLQPSKDEGVLKEISITHHVKAGSEKADPSHFELLKVLGQGSFGKVFLVRKVTRPDSGHLYAMKVLKKATLKVRDRVRTKMERDILADVNHPFVVKLHYAFQTEGKLYLILDFLRGGDLFTRLSKEVMFTEEDVKFYLAELALGLDHLHSLGIIYRDLKPENILLDEEGHIKLTDFGLSKEAIDHEKKAYSFCGTVEYMAPEVVNRQGHSHSADWWSYGVLMFEMLTGSLPFQGKDRKETMTLILKAKLGMPQFLSTEAQSLLRALFKRNPANRLGSGPDGAEEIKRHVFYSTIDWNKLYRREIKPPFKPAVAQPDDTFYFDTEFTSRTPKDSPGIPPSAGAHQLFRGFSFVATGLMEDDGKPRAPQAPLHSVVQQLHGKNLVFSDGYVVKETIGVGSYSECKRCVHKATNMEYAVKVIDKSKRDPSEEIEILLRYGQHPNIITLKDVYDDGKHVYLVTELMRGGELLDKILRQKFFSEREASFVLHTIGKTVEYLHSQGVVHRDLKPSNILYVDESGNPECLRICDFGFAKQLRAENGLLMTPCYTANFVAPEVLKRQGYDEGCDIWSLGILLYTMLAGYTPFANGPSDTPEEILTRIGSGKFTLSGGNWNTVSETAKDLVSKMLHVDPHQRLTAKQVLQHPWVTQKDKLPQSQLSHQDLQLVKGAMAATYSALNSSKPTPQLKPIESSILAQRRVRKLPSTT
modifications: left off: SmBiT, N-terminal, kept
steady-state luminescence of interaction sensor (SYNJ2BP): significantly reduced the luminescent signal | steady-state luminescence of interaction sensor (ARHGEF12): significantly reduced the luminescent signal | serum-stimulated RhoA activity (RhoA): only minor increment | steady-state luminescence of interaction sensor (GOPC): significantly reduced the luminescent signal | steady-state luminescence of interaction sensor (MAGI1): significantly reduced the luminescent signal | steady-state luminescence of interaction sensor (PARD3B): significantly reduced the luminescent signal
